Converted amounts (≈) assume the structure as drawn. The source made the active and inactive calls. The rule behind the calls is not given here.
What was measured:
Staphylococcus aureus [1] = test: Ratio of antibacterial activity against methicillin-resistant Staphylococcus aureus ATCC 33591 in presence of 1 mg/ml pulmonar surfactant and 50 mg/liter Ca2+ to antibacterial against methicillin-resistant Staphylococcus aureus ATCC 33591; assay type: functional
Method in brief: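 Broth microdilution in cation-adjusted Mueller-Hinton broth (plus 50 mg/liter Ca2+ for daptomycin), with versus without 1 mg/ml pulmonary surfactant (Survanta). Reported as the median and range of activity ratios from two separate experiments.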

Staphylococcus aureus [2] = test: Antibacterial activity against methicillin-resistant Staphylococcus aureus ATCC 33591 by standard checkerboard method in presence of pulmonar surfactant and 50 mg/liter Ca2+; assay type: functional, organism-based
Method in brief: (§1)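 Checkerboard combination of antibiotic with pulmonary surfactant (Survanta) by CLSI broth microdilution in cation-adjusted Mueller-Hinton broth. The top surfactant level was 1 mg/ml, a 25-fold dilution of Survanta. For daptomycin, the broth carried 50 mg/liter Ca2+.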

Streptococcus pneumoniae [3] = test: Antibacterial activity against Streptococcus pneumoniae ATCC 49619 by standard checkerboard method in presence of pulmonar surfactant and 50 mg/liter Ca2+; assay type: functional, organism-based
Method in brief: (§2)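 CLSI broth microdilution in cation-adjusted Mueller-Hinton broth combined with checkerboard of drug against pulmonary surfactant up to 1 mg/ml (25-fold dilution of Survanta); 50 mg/liter Ca2+ added for daptomycin only. Ratios of activity with vs without surfactant given as median and range of two separate experiments.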

Streptococcus pneumoniae [4] = test: Ratio of antibacterial activity against Streptococcus pneumoniae ATCC 49619 in presence of 1 mg/ml pulmonar surfactant and 50 mg/liter Ca2+ to antibacterial against Streptococcus pneumoniae ATCC 49619; assay type: functional; method in brief: as §2
Streptococcus pneumoniae [5] = test: Antibacterial activity against Streptococcus pneumoniae ATCC 49619 by standard checkerboard method in presence of 0.2 to 1 mg/ml pulmonar surfactant; assay type: functional, organism-based; method in brief: as §2
Staphylococcus aureus [6] = test: Antibacterial activity against methicillin-resistant Staphylococcus aureus ATCC 33591 by standard checkerboard method in presence of 0.2 to 1 mg/ml pulmonar surfactant; assay type: functional, organism-based; method in brief: as §1
[7] = Drug level in alveolar macrophage of healthy human undergoing fiber-optic bronchoscopy at 10 mg/kg, iv once daily for 3 days measured at 24 after start of infusion by validated liquid chromatography; assay type: ADME, organism-based; design: dose 10 mg/kg, route intravenous; conditions: alveolar macrophages, read-out: Drug uptake
[8] = Drug level in epithelial lining fluid of healthy human undergoing fiber-optic bronchoscopy at 10 mg/kg, iv once daily for 3 days measured at 8 hrs after start of infusion by validated liquid chromatography; assay type: ADME, organism-based; design: dose 10 mg/kg, route intravenous; conditions: read-out: Drug uptake
Streptococcus pneumoniae [9] = test: Antibacterial activity against Streptococcus pneumoniae
[10] = Drug level in alveolar macrophage of healthy human undergoing fiber-optic bronchoscopy at 10 mg/kg, iv once daily for 3 days measured at 8 hrs after start of infusion by validated liquid chromatography; assay type: ADME, organism-based; design: dose 10 mg/kg, route intravenous; conditions: alveolar macrophages, read-out: Drug uptake
[11] = Drug level in epithelial lining fluid of healthy human undergoing fiber-optic bronchoscopy at 10 mg/kg, iv once daily for 3 days measured at 24 hrs after start of infusion by validated liquid chromatography; assay type: ADME, organism-based; design: dose 10 mg/kg, route intravenous; conditions: read-out: Drug uptake
[12] = Ratio of drug level in alveolar macrophage to plasma of healthy human undergoing fiber-optic bronchoscopy at 10 mg/kg, iv once daily for 3 days measured at 12 hrs after start of infusion; conditions: alveolar macrophages / plasma
[13] = Plasma concentration in healthy human undergoing fiber-optic bronchoscopy at 10 mg/kg, iv once daily for 3 days measured at 12 hrs after start of infusion by validated liquid chromatography; assay type: ADME, organism-based; design: dose 10 mg/kg, route intravenous
Mus musculus = test: fAUC (0 to 24) in mouse pneumonia model at 40 mg/kg; assay type: ADME, organism-based; design: dose 40 mg/kg; conditions: in vivo
[14] = Cmin in healthy human at 10 mg/kg, iv once daily for 3 days measured at 24 after start of infusion; assay type: ADME, organism-based; design: dose 10 mg/kg, route intravenous; conditions: in vivo, read-out: Cmin
Method in brief: (§3)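 Plasma from healthy adults given 10 mg/kg IV over 60 min daily for 3 days, sampled before infusions 1 and 3 and 1, 2, 4, 6, 8, 12, 24 h after the third; validated LC-MS/MS (LLOQ 0.25 μg/ml). Noncompartmental analysis: Cmax, Tmax, Cmin observed; AUC0-24 linear trapezoidal; kel by log-linear regression; t1/2 = 0.693/kel; CL = dose/AUC0-24.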

[15] = Plasma concentration in healthy human undergoing fiber-optic bronchoscopy at 10 mg/kg, iv once daily for 3 days measured at 24 hrs after start of infusion by validated liquid chromatography; assay type: ADME, organism-based; design: dose 10 mg/kg, route intravenous
[16] = AUC (0 to 24) in epithelial lining fluid of healthy human at 10 mg/kg, iv once daily for 3 days; assay type: ADME, organism-based; design: time < 24 hr, dose 10 mg/kg, route intravenous; conditions: in vivo, 24 h
[17] = Clearance at steady state in healthy human at 10 mg/kg, iv once daily for 3 days measured at 24 after start of infusion; assay type: ADME, organism-based; design: dose 10 mg/kg, route intravenous; conditions: in vivo, read-out: CLss (converted); method in brief: as §3
[18] = Terminal half life in healthy human at 10 mg/kg, iv once daily for 3 days measured at 24 after start of infusion; assay type: ADME, organism-based; design: dose 10 mg/kg, route intravenous; conditions: in vivo, read-out: beta t1/2 (converted); method in brief: as §3
Homo sapiens [19] = test: Toxicity in healthy human assessed as pulmonar inflammation at 10 mg/kg, iv once daily for 3 days; assay type: organism-based; design: dose 10 mg/kg, route intravenous; conditions: in vivo, 72 h
[20] = Drug level in alveolar macrophage of healthy human undergoing fiber-optic bronchoscopy at 10 mg/kg, iv once daily for 3 days measured at 12 after start of infusion by validated liquid chromatography; assay type: ADME, organism-based; design: dose 10 mg/kg, route intravenous; conditions: alveolar macrophages, read-out: Drug uptake
[21] = Tmax in healthy human at 10 mg/kg, iv once daily for 3 days measured at 24 after start of infusion; assay type: ADME, organism-based; design: dose 10 mg/kg, route intravenous; conditions: in vivo; method in brief: as §3
Homo sapiens [22] = test: Toxicity in healthy human assessed as pulmonar infection at 10 mg/kg, iv once daily for 3 days; assay type: organism-based; design: dose 10 mg/kg, route intravenous; conditions: in vivo, 72 h
Homo sapiens [23] = test: Toxicity in healthy human at 10 mg/kg/day infused over 1 hr; assay type: organism-based; conditions: in vivo
Streptococcus pneumoniae [24] = test: Antibacterial activity against […] Streptococcus pneumoniae; assay type: functional
Method in brief: (§4)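 MICs by CLSI reference broth microdilution in cation-adjusted Mueller-Hinton broth. For daptomycin testing, the medium was supplemented with 50 mg/liter Ca2+.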

Staphylococcus aureus [25] = test: Antibacterial activity against methicillin-susceptible Staphylococcus aureus; assay type: functional; method in brief: as §4
[26] = Cmax in healthy human at 10 mg/kg, iv once daily for 3 days measured at 24 after start of infusion; assay type: ADME, organism-based; design: dose 10 mg/kg, route intravenous; conditions: in vivo; method in brief: as §3
Staphylococcus aureus [27] = test: Antibacterial activity against methicillin-resistant Staphylococcus aureus; assay type: functional
[28] = Ratio of drug level in alveolar macrophage to plasma of healthy human undergoing fiber-optic bronchoscopy at 10 mg/kg, iv once daily for 3 days measured at 24 hrs after start of infusion; conditions: alveolar macrophages / plasma
Homo sapiens [29] = test: Toxicity in healthy human at 10 mg/kg, iv once daily for 3 days by clinical laboratory test; assay type: organism-based; design: dose 10 mg/kg, route intravenous; conditions: in vivo, 72 h
Method in brief: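 Safety monitored by physical examinations, electrocardiographs and clinical laboratory tests (hematology, serum chemistry, urinalysis) at screening and specified times during 3 days of 10 mg/kg 1-h IV infusions.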

[30] = Mean residence time in healthy human at 10 mg/kg, iv once daily for 3 days measured at 24 after start of infusion; assay type: ADME, organism-based; design: dose 10 mg/kg, route intravenous; conditions: in vivo; method in brief: as §3
Staphylococcus aureus [31] = test: Antibacterial activity against methicillin-resistant Staphylococcus aureus ATCC 33591 by CLSI broth microdilution method; assay type: functional; method in brief: as §4
Homo sapiens [32] = test: Plasma protein binding in healthy human undergoing fiber-optic bronchoscopy at 10 mg/kg, iv once daily for 3 days; conditions: read-out: PPB (converted)

CCCCCCCCCC(=O)N[C@@H](Cc1c[nH]c2ccccc12)C(=O)N[C@H](CC(N)=O)C(=O)N[C@@H](CC(=O)O)C(=O)N[C@@H]1C(=O)NCC(=O)N[C@@H](CCCN)C(=O)N[C@@H](CC(=O)O)C(=O)N[C@H](C)C(=O)N[C@@H](CC(=O)O)C(=O)NCC(=O)N[C@H](CO)C(=O)N[C@@H]([C@H](C)CC(=O)O)C(=O)N[C@@H](CC(=O)c2ccccc2N)C(=O)O[C@@H]1C
Ratio (Staphylococcus aureus [1]): 32 | Activity (Staphylococcus aureus [2]): inactive | Activity (Streptococcus pneumoniae [3]): inactive | Ratio (Streptococcus pneumoniae [4]): 128

CN[C@H](CC(C)C)C(=O)N[C@H]1C(=O)N[C@@H](CC(N)=O)C(=O)N[C@H]2C(=O)N[C@H]3C(=O)N[C@H](C(=O)N[C@H](C(=O)O)c4cc(O)cc(O)c4-c4cc3ccc4O)[C@H](O)c3ccc(c(Cl)c3)Oc3cc2cc(c3O[C@@H]2O[C@H](CO)[C@@H](O)[C@H](O)[C@H]2O[C@H]2C[C@](C)(N)[C@H](O)[C@H](C)O2)Oc2ccc(cc2Cl)[C@H]1O
Activity (Streptococcus pneumoniae [5]): Active | Activity (Staphylococcus aureus [6]): Active

CO/N=C(\C(=O)N[C@@H]1C(=O)N2C(C(=O)O)=C(CSc3nc(=O)c(O)nn3C)CS[C@H]12)c1csc(N)n1
Activity (Streptococcus pneumoniae [5]): Active | Activity (Staphylococcus aureus [6]): Active

CCCCCCCCCCNCCN[C@@]1(C)C[C@H](O[C@H]2[C@H](Oc3c4cc5cc3Oc3ccc(cc3Cl)[C@@H](O)[C@@H](NC(=O)[C@@H](CC(C)C)NC)C(=O)N[C@@H](CC(N)=O)C(=O)N[C@H]5C(=O)N[C@H]3C(=O)N[C@H](C(=O)N[C@H](C(=O)O)c5cc(O)c(CNCP(=O)(O)O)c(O)c5-c5cc3ccc5O)[C@H](O)c3ccc(c(Cl)c3)O4)O[C@H](CO)[C@@H](O)[C@@H]2O)O[C@@H](C)[C@H]1O [TELAVANCIN]
concentration at 72 h [7]: 42000 ng/mL | concentration at 8 h [8]: 3700 ng/mL | MIC90 (Streptococcus pneumoniae [9]): 0.03 µg/mL (≈ 0.0171 µM) | Activity (Streptococcus pneumoniae [5]): Active | concentration at 8 h [10]: 19000 ng/mL | concentration at 24 h [11]: 900 ng/mL | Kp at 12 h [12]: 1.93 | concentration at 12 h [13]: 22900 ng/mL | fAUC (Mus musculus): 52.3 µg/h/mL | concentration at 72 h [14]: 8110 ng/mL | concentration at 24 h [15]: 7280 ng/mL | AUC [16]: 45 µg/h/mL | clearance [17]: 0.217 mL/min/kg | Activity (Staphylococcus aureus [6]): Active | half-life [18]: 7.41 h | Activity (Homo sapiens [19]): Non-toxic | concentration at 72 h [20]: 45000 ng/mL | Tmax [21]: 1 h | Activity (Homo sapiens [22]): Non-toxic | Activity (Homo sapiens [23]): Non-toxic | MIC90 (Streptococcus pneumoniae [24]): 0.03 µg/mL (≈ 0.0171 µM) | MIC90 (Staphylococcus aureus [25]): 0.5 µg/mL (≈ 0.285 µM) | Cmax [26]: 116000 ng/mL | MIC90 (Staphylococcus aureus [27]): 0.5 µg/mL (≈ 0.285 µM) | Kp at 24 h [28]: 6.67 | Activity (Homo sapiens [29]): Non-toxic | MRT [30]: 9.42 h | Activity (Staphylococcus aureus [31]): 0.5 µg/mL | fraction unbound at 72 h (Homo sapiens [32]): 0.1
